System: HEK-293T
Experiment: Multiplex assay against HEK293T
Format: toxicity, cell-based
Settings: human
In short: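 With compound added, live cells were imaged on a CQ1 microscope at 37°C and 5% CO2; staining with Hoechst33342, BioTracker Green Microtubule Cytoskeleton Dye, MitoTracker Red and Annexin V Alexa Fluor 680 had been done at seeding. The CellPathfinder machine-learning gating scheme split cells into Hoechst high-intensity objects or normal cells, normal cells into healthy, pyknosed or fragmented nuclei, and pyknosed cells into mitotic or apoptotic. The tubulin, mitochondrial-mass and membrane-permeability phenotypes are per cents of healthy-nucleus cells.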

[1] = 12 h, 1 µM, compound concentration 1 uM, replicate 1
[2] = 12 h, 1 µM, compound concentration 1 uM, replicate 2
[3] = 12 h, 10 µM, compound concentration 10 uM, replicate 1
[4] = 12 h, 10 µM, compound concentration 10 uM, replicate 2
[5] = 24 h, 1 µM, compound concentration 1 uM, replicate 1
[6] = 24 h, 1 µM, compound concentration 1 uM, replicate 2
[7] = 24 h, 10 µM, compound concentration 10 uM, replicate 1
[8] = 24 h, 10 µM, compound concentration 10 uM, replicate 2
[9] = 48 h, 1 µM, compound concentration 1 uM, replicate 1
[10] = 48 h, 1 µM, compound concentration 1 uM, replicate 2
[11] = 48 h, 10 µM, compound concentration 10 uM, replicate 1
[12] = 48 h, 10 µM, compound concentration 10 uM, replicate 2

Compound: COc1cccc2c1c(NS(=O)(=O)c1ccc(Cl)s1)nn2Cc1cccc(CNC(=O)C(C)(C)O)c1
- Population Apoptotic (%) [1]: 31%
- Population Fragmented Nuclei (%) [1]: 6%
- Population Healthy Nuclei (%) [1]: 82%
- Population Hoechst High Intensity Objects (%) [1]: 6%
- Population Membrane Permeable-Phenotype (%) [1]: 0%
- Population Mitochondria Different-Phenotype (%) [1]: 39%
- Population Mitotic Cells (%) [1]: 68%
- Population Normal (%) [1]: 93%
- Population Pyknosed Nuclei (%) [1]: 10%
- Population Tubulin-Different-Phenotype (%) [1]: 26%
- Total Cell Count [1]: 469
- Population Apoptotic (%) [2]: 34%
- Population Fragmented Nuclei (%) [2]: 7%
- Population Healthy Nuclei (%) [2]: 77%
- Population Hoechst High Intensity Objects (%) [2]: 10%
- Population Mitochondria Different-Phenotype (%) [2]: 52%
- Population Mitotic Cells (%) [2]: 65%
- Population Normal (%) [2]: 89%
- Population Pyknosed Nuclei (%) [2]: 15%
- Population Tubulin-Different-Phenotype (%) [2]: 23%
- Total Cell Count [2]: 315
- Population Apoptotic (%) [3]: 42%
- Population Fragmented Nuclei (%) [3]: 6%
- Population Healthy Nuclei (%) [3]: 80%
- Population Hoechst High Intensity Objects (%) [3]: 7%
- Population Membrane Permeable-Phenotype (%) [3]: 0%
- Population Mitochondria Different-Phenotype (%) [3]: 51%
- Population Mitotic Cells (%) [3]: 57%
- Population Normal (%) [3]: 92%
- Population Pyknosed Nuclei (%) [3]: 12%
- Population Tubulin-Different-Phenotype (%) [3]: 38%
- Total Cell Count [3]: 356
- Population Apoptotic (%) [4]: 35%
- Population Fragmented Nuclei (%) [4]: 5%
- Population Healthy Nuclei (%) [4]: 78%
- Population Hoechst High Intensity Objects (%) [4]: 11%
- Population Mitochondria Different-Phenotype (%) [4]: 69%
- Population Mitotic Cells (%) [4]: 65%
- Population Normal (%) [4]: 88%
- Population Pyknosed Nuclei (%) [4]: 16%
- Population Tubulin-Different-Phenotype (%) [4]: 33%
- Total Cell Count [4]: 280
- Population Apoptotic (%) [5]: 26%
- Population Fragmented Nuclei (%) [5]: 7%
- Population Healthy Nuclei (%) [5]: 81%
- Population Hoechst High Intensity Objects (%) [5]: 2%
- Population Membrane Permeable-Phenotype (%) [5]: 0%
- Population Mitochondria Different-Phenotype (%) [5]: 22%
- Population Mitotic Cells (%) [5]: 73%
- Population Normal (%) [5]: 97%
- Population Pyknosed Nuclei (%) [5]: 11%
- Population Tubulin-Different-Phenotype (%) [5]: 17%
- Total Cell Count [5]: 617
- Population Apoptotic (%) [6]: 44%
- Population Fragmented Nuclei (%) [6]: 6%
- Population Healthy Nuclei (%) [6]: 84%
- Population Hoechst High Intensity Objects (%) [6]: 7%
- Population Mitochondria Different-Phenotype (%) [6]: 37%
- Population Mitotic Cells (%) [6]: 55%
- Population Normal (%) [6]: 92%
- Population Pyknosed Nuclei (%) [6]: 8%
- Population Tubulin-Different-Phenotype (%) [6]: 15%
- Total Cell Count [6]: 357
- Population Apoptotic (%) [7]: 40%
- Population Fragmented Nuclei (%) [7]: 10%
- Population Healthy Nuclei (%) [7]: 73%
- Population Hoechst High Intensity Objects (%) [7]: 5%
- Population Membrane Permeable-Phenotype (%) [7]: 0%
- Population Mitochondria Different-Phenotype (%) [7]: 34%
- Population Mitotic Cells (%) [7]: 60%
- Population Normal (%) [7]: 94%
- Population Pyknosed Nuclei (%) [7]: 16%
- Population Tubulin-Different-Phenotype (%) [7]: 23%
- Total Cell Count [7]: 462
- Population Fragmented Nuclei (%) [8]: 9%
- Population Healthy Nuclei (%) [8]: 77%
- Population Mitochondria Different-Phenotype (%) [8]: 46%
- Population Pyknosed Nuclei (%) [8]: 12%
- Population Tubulin-Different-Phenotype (%) [8]: 22%
- Total Cell Count [8]: 384
- Population Apoptotic (%) [9]: 16%
- Population Fragmented Nuclei (%) [9]: 10%
- Population Healthy Nuclei (%) [9]: 83%
- Population Hoechst High Intensity Objects (%) [9]: 2%
- Population Membrane Permeable-Phenotype (%) [9]: 0%
- Population Mitochondria Different-Phenotype (%) [9]: 18%
- Population Mitotic Cells (%) [9]: 83%
- Population Normal (%) [9]: 97%
- Population Pyknosed Nuclei (%) [9]: 6%
- Population Tubulin-Different-Phenotype (%) [9]: 11%
- Total Cell Count [9]: 1062
- Population Apoptotic (%) [10]: 28%
- Population Fragmented Nuclei (%) [10]: 11%
- Population Membrane Permeable-Phenotype (%) [10]: 2%
- Population Mitochondria Different-Phenotype (%) [10]: 21%
- Population Mitotic Cells (%) [10]: 71%
- Population Pyknosed Nuclei (%) [10]: 4%
- Population Tubulin-Different-Phenotype (%) [10]: 10%
- Total Cell Count [10]: 591
- Population Apoptotic (%) [11]: 26%
- Population Fragmented Nuclei (%) [11]: 16%
- Population Healthy Nuclei (%) [11]: 72%
- Population Hoechst High Intensity Objects (%) [11]: 4%
- Population Membrane Permeable-Phenotype (%) [11]: 0%
- Population Mitochondria Different-Phenotype (%) [11]: 25%
- Population Mitotic Cells (%) [11]: 73%
- Population Normal (%) [11]: 95%
- Population Pyknosed Nuclei (%) [11]: 10%
- Population Tubulin-Different-Phenotype (%) [11]: 16%
- Total Cell Count [11]: 646
- Population Apoptotic (%) [12]: 35%
- Population Fragmented Nuclei (%) [12]: 8%
- Population Healthy Nuclei (%) [12]: 83%
- Population Mitochondria Different-Phenotype (%) [12]: 27%
- Population Mitotic Cells (%) [12]: 65%
- Population Pyknosed Nuclei (%) [12]: 7%
- Population Tubulin-Different-Phenotype (%) [12]: 12%
- Total Cell Count [12]: 550

Compound: Br.CS(=O)(=O)Nc1c(O)ccc2c1CCCC2C1=NCCN1 (stereo not given)
- Population Apoptotic (%) [1]: 40%
- Population Fragmented Nuclei (%) [1]: 7%
- Population Healthy Nuclei (%) [1]: 80%
- Population Hoechst High Intensity Objects (%) [1]: 5%
- Population Membrane Permeable-Phenotype (%) [1]: 0%
- Population Mitochondria Different-Phenotype (%) [1]: 45%
- Population Mitotic Cells (%) [1]: 59%
- Population Normal (%) [1]: 94%
- Population Pyknosed Nuclei (%) [1]: 12%
- Population Tubulin-Different-Phenotype (%) [1]: 26%
- Total Cell Count [1]: 407
- Population Apoptotic (%) [2]: 43%
- Population Fragmented Nuclei (%) [2]: 5%
- Population Healthy Nuclei (%) [2]: 81%
- Population Hoechst High Intensity Objects (%) [2]: 8%
- Population Mitochondria Different-Phenotype (%) [2]: 52%
- Population Mitotic Cells (%) [2]: 56%
- Population Normal (%) [2]: 91%
- Population Tubulin-Different-Phenotype (%) [2]: 18%
- Total Cell Count [2]: 334
- Population Apoptotic (%) [3]: 48%
- Population Fragmented Nuclei (%) [3]: 8%
- Population Healthy Nuclei (%) [3]: 76%
- Population Hoechst High Intensity Objects (%) [3]: 12%
- Population Membrane Permeable-Phenotype (%) [3]: 0%
- Population Mitochondria Different-Phenotype (%) [3]: 60%
- Population Mitotic Cells (%) [3]: 52%
- Population Normal (%) [3]: 87%
- Population Pyknosed Nuclei (%) [3]: 14%
- Population Tubulin-Different-Phenotype (%) [3]: 33%
- Total Cell Count [3]: 381
- Population Apoptotic (%) [4]: 55%
- Population Fragmented Nuclei (%) [4]: 6%
- Population Healthy Nuclei (%) [4]: 79%
- Population Hoechst High Intensity Objects (%) [4]: 14%
- Population Mitochondria Different-Phenotype (%) [4]: 67%
- Population Mitotic Cells (%) [4]: 44%
- Population Normal (%) [4]: 85%
- Population Tubulin-Different-Phenotype (%) [4]: 26%
- Total Cell Count [4]: 292
- Population Apoptotic (%) [5]: 38%
- Population Fragmented Nuclei (%) [5]: 10%
- Population Healthy Nuclei (%) [5]: 79%
- Population Hoechst High Intensity Objects (%) [5]: 5%
- Population Membrane Permeable-Phenotype (%) [5]: 1%
- Population Mitochondria Different-Phenotype (%) [5]: 34%
- Population Mitotic Cells (%) [5]: 61%
- Population Normal (%) [5]: 94%
- Population Pyknosed Nuclei (%) [5]: 10%
- Population Tubulin-Different-Phenotype (%) [5]: 21%
- Total Cell Count [5]: 549
- Population Apoptotic (%) [6]: 55%
- Population Fragmented Nuclei (%) [6]: 6%
- Population Healthy Nuclei (%) [6]: 80%
- Population Hoechst High Intensity Objects (%) [6]: 8%
- Population Membrane Permeable-Phenotype (%) [6]: 0%
- Population Mitochondria Different-Phenotype (%) [6]: 41%
- Population Mitotic Cells (%) [6]: 44%
- Population Normal (%) [6]: 91%
- Population Pyknosed Nuclei (%) [6]: 13%
- Population Tubulin-Different-Phenotype (%) [6]: 17%
- Total Cell Count [6]: 387
- Population Apoptotic (%) [7]: 30%
- Population Fragmented Nuclei (%) [7]: 11%
- Population Healthy Nuclei (%) [7]: 75%
- Population Hoechst High Intensity Objects (%) [7]: 6%
- Population Membrane Permeable-Phenotype (%) [7]: 0%
- Population Mitochondria Different-Phenotype (%) [7]: 40%
- Population Mitotic Cells (%) [7]: 69%
- Population Normal (%) [7]: 93%
- Population Pyknosed Nuclei (%) [7]: 12%
- Population Tubulin-Different-Phenotype (%) [7]: 23%
- Total Cell Count [7]: 451
- Population Apoptotic (%) [8]: 34%
- Population Healthy Nuclei (%) [8]: 77%
- Population Hoechst High Intensity Objects (%) [8]: 11%
- Population Mitochondria Different-Phenotype (%) [8]: 46%
- Population Mitotic Cells (%) [8]: 65%
- Population Normal (%) [8]: 88%
- Population Pyknosed Nuclei (%) [8]: 10%
- Population Tubulin-Different-Phenotype (%) [8]: 21%
- Total Cell Count [8]: 377
- Population Apoptotic (%) [9]: 12%
- Population Fragmented Nuclei (%) [9]: 14%
- Population Healthy Nuclei (%) [9]: 78%
- Population Hoechst High Intensity Objects (%) [9]: 4%
- Population Membrane Permeable-Phenotype (%) [9]: 0%
- Population Mitochondria Different-Phenotype (%) [9]: 20%
- Population Mitotic Cells (%) [9]: 87%
- Population Normal (%) [9]: 95%
- Population Pyknosed Nuclei (%) [9]: 7%
- Population Tubulin-Different-Phenotype (%) [9]: 14%
- Total Cell Count [9]: 859
- Population Apoptotic (%) [10]: 29%
- Population Fragmented Nuclei (%) [10]: 11%
- Population Hoechst High Intensity Objects (%) [10]: 6%
- Population Mitochondria Different-Phenotype (%) [10]: 22%
- Population Mitotic Cells (%) [10]: 70%
- Population Normal (%) [10]: 93%
- Population Pyknosed Nuclei (%) [10]: 9%
- Population Tubulin-Different-Phenotype (%) [10]: 12%
- Total Cell Count [10]: 532
- Population Apoptotic (%) [11]: 34%
- Population Fragmented Nuclei (%) [11]: 16%
- Population Healthy Nuclei (%) [11]: 76%
- Population Hoechst High Intensity Objects (%) [11]: 4%
- Population Membrane Permeable-Phenotype (%) [11]: 1%
- Population Mitochondria Different-Phenotype (%) [11]: 22%
- Population Mitotic Cells (%) [11]: 65%
- Population Normal (%) [11]: 95%
- Population Pyknosed Nuclei (%) [11]: 6%
- Population Tubulin-Different-Phenotype (%) [11]: 12%
- Total Cell Count [11]: 671
- Population Apoptotic (%) [12]: 48%
- Population Fragmented Nuclei (%) [12]: 14%
- Population Healthy Nuclei (%) [12]: 79%
- Population Membrane Permeable-Phenotype (%) [12]: 0%
- Population Mitochondria Different-Phenotype (%) [12]: 27%
- Population Mitotic Cells (%) [12]: 51%
- Population Pyknosed Nuclei (%) [12]: 5%
- Population Tubulin-Different-Phenotype (%) [12]: 11%
- Total Cell Count [12]: 584
